Experimental data of several laboratories.
Each line is one published result; the experiments were not run side by side.
Target: Mitogen-activated protein kinase 7 (MAPK7, Homo sapiens, UniProt Q13164)

SMILES	observed	technique	tested at	remaining binding [%]
FC(F)(F)Oc1cccc(-c2cnc3ccc(-c4ccncc4)nn23)c1	cell-free assay	competition with immobilised ligand	5 µM	99
C=CC(=O)N1CCC(C(=O)NCC(=O)N2CCN(c3nc(-c4cnc(N)nc4C(F)F)nc(N4CCOCC4)n3)CC2)CC1	binding	competition with immobilised ligand	1 µM	100
COc1ccc2c(O[C@@H]3C[C@H]4C(=O)N[C@]5(C(=O)O)CC5/C=C\CCCCC[C@H](NC(=O)OC5CCCC5)C(=O)N4C3)cc(-c3csc(NC(=O)C(C)C)n3)nc2c1C (some centres unmarked)	cell-free assay	competition with immobilised ligand	1 µM	100
CNC(=O)[C@@H]1CC[C@@H](n2c(-c3ccc4cnccc4c3)nc3ccc(C(=O)NCc4cccc(C(N)=O)c4)cc32)C1	binding	competition with immobilised ligand	1 µM	100
CCN1CCN(Cc2ccc(C(=O)Nc3ccc(C)c(Oc4ccc5c(c4)CC(=O)N5)c3)cc2C(F)(F)F)CC1	binding	competition with immobilised ligand	1 µM	100
N[C@H]1CCN(c2nccc(-c3cnn4ncccc34)n2)C1	binding	–	1 µM	100
O=C(NCCCN1CCOCC1)c1ccc(Nc2nccc(-c3cc4ccccc4s3)n2)cc1	binding	competition with immobilised ligand	1 µM	87
FC(F)(F)c1ccc2c(c1)nc(-c1cccnc1)n2C1CC1	cell-free assay	competition with immobilised ligand	1 µM	100
CN(c1nccc(-c2cnn3ncccc23)n1)C1CC1	binding	–	1 µM	100
CN([C@@H]1CCc2c(CC(=O)O)c3ccccc3n2C1)S(=O)(=O)c1ccc(F)cc1	cell-free assay	competition with immobilised ligand	1 µM	100
COc1ncc2cc3ccccc3nc2c1C#N	cell-free assay	competition with immobilised ligand	5 µM	100
COc1cnc(Nc2cccc(S(N)(=O)=O)c2)nc1N1CCN(c2ccccc2)C(=O)C1	binding	competition with immobilised ligand	1 µM	100
C[C@H]1CCN(c2nccc(-c3cnn4ncccc34)n2)C1	binding	–	1 µM	93
Cc1noc([C@H]2C[C@@H](c3ccc(C(F)(F)F)cc3)CN(C(=O)N3CCS(=O)(=O)C3)C2)n1	cell-free assay	competition with immobilised ligand	1 µM	87
O=C(c1ccc(Nc2nccc(-c3cc4ccccc4s3)n2)cc1)N1CCC(N2CCCC2)CC1	binding	competition with immobilised ligand	1 µM	100
F[C@@H]1CCN(c2nccc(-c3cnn4ncccc34)n2)C1	binding	–	1 µM	100
O=C(Nc1c[nH]nc1C(=O)NC1CCNCC1)c1cc(F)cc(F)c1	binding	competition with immobilised ligand	1 µM	83
CN(C)C(=O)Cn1cc(-c2nc([C@@](C)(c3ccc(-c4cnc(N)nc4)cc3)C3CC3)no2)cn1	cell-free assay	competition with immobilised ligand	1 µM	90
O=C(c1ccc(Nc2ncc(Cl)c(-c3cc4ccccc4s3)n2)cc1)N1CCC(N2CCCC2)CC1	binding	competition with immobilised ligand	1 µM	60
CN(C)c1nccc(-c2cnc3ncccn23)n1	binding	–	1 µM	92
CNC(=O)Nc1ccc2c(c1)[C@@]1(CC2)OC(=O)N(CC(=O)N(Cc2ccc(F)cc2)[C@@H](C)C(F)(F)F)C1=O	cell-free assay	competition with immobilised ligand	1 µM	85
CC1CCCN1c1nccc(-c2cnn3ncccc23)n1 (centres unmarked)	binding	–	1 µM	100
CN([C@@H]1CCc2c(CC(=O)O)c3cc(S(C)(=O)=O)ccc3n2C1)S(=O)(=O)c1ccc(F)cc1	cell-free assay	competition with immobilised ligand	1 µM	96
